Results reported in ChEMBL document CHEMBL4020804, “Minor phenolics from Angelica keiskei and their proliferative effects on Hep3B cells” (Bioorg Med Chem Lett, 2017).

Columns and labels:
NIH3T3 [1] = assay: Cytoprotective activity against GOX-induced oxidative stress in mouse NIH/3T3 cells assessed as cell survival at 1 uM treated for 5 hrs with 15 mU/ml GOX challenge by MTT assay (reference value: 42.71 +/- 2.10%); assay type: functional; conditions: NIH3T3, 5 h, read-out: Survival
NIH3T3 [2] = assay: Cytoprotective activity against GOX-induced cytotoxicity in mouse NIH/3T3 cells assessed as decrease in LDH release treated for 5 hrs with 15 mU/ml GOX challenge by spectrophotometric method; assay type: functional, cell-based
NIH3T3 [3] = assay: Cytoprotective activity against GOX-induced cytotoxicity in mouse NIH/3T3 cells assessed as LDH release at 0.1 uM treated for 5 hrs with 15 mU/ml GOX challenge by spectrophotometric method (reference value: 63.34 +/- 1.85%); assay type: functional
Hep 3B2 [4] = assay: Cytoprotective activity against GOX-induced cytotoxicity in human Hep3B cells assessed as LDH release at 10 uM treated for 5 hrs with 15 mU/ml GOX challenge by spectrophotometric method (reference value: 60.94 +/- 1.18%); assay type: functional
Hep 3B2 [5] = assay: Proliferative activity against human Hep3B cells assessed as cell viability after 4 days by cell counting method; assay type: functional, cell-based
Method in brief: (§1)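 Hep3B kept in DMEM/10% FBS, 37°C, 5% CO2, then seeded at 1×10^5 cells/ml in medium containing compound (0.1–100 μM; DMSO-only control) in monolayer. Cells were checked daily by microscope for attachment and morphology, and counted after 4 days, in triplicate, in three independent experiments. Counts are given as % of the 0 μM group.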

Hep 3B2 [6] = assay: Proliferative activity against human Hep3B cells assessed as cell viability at 1 uM after 4 days by cell counting method relative to control; assay type: functional; conditions: 96 h, read-out: Activity; method in brief: as §1
Hep 3B2 [7] = assay: Cytoprotective activity against GOX-induced cytotoxicity in human Hep3B cells assessed as decrease in LDH release treated for 5 hrs with 15 mU/ml GOX challenge by spectrophotometric method; assay type: functional, cell-based
Hep 3B2 [8] = assay: Cytoprotective activity against GOX-induced cytotoxicity in human Hep3B cells assessed as LDH release at 1 uM treated for 5 hrs with 15 mU/ml GOX challenge by spectrophotometric method (reference value: 60.94 +/- 1.18%); assay type: functional
Hep 3B2 [9] = assay: Cytoprotective activity against GOX-induced oxidative stress in human Hep3B cells assessed as cell survival at 1 uM treated for 5 hrs with 15 mU/ml GOX challenge by MTT assay (reference value: 41.51 +/- 1.39%); assay type: functional; conditions: read-out: Survival
Hep 3B2 [10] = assay: Cytotoxicity against human Hep3B cells assessed as effect on cell morphology at 0.1 to 100 uM measured every day during 4 days incubation period by microscopic method; assay type: cell-based; conditions: hep 3b2, 96 h; method in brief: as §1
Hep 3B2 [11] = assay: Cytoprotective activity against GOX-induced oxidative stress in human Hep3B cells assessed as cell survival at 100 uM treated for 5 hrs with 15 mU/ml GOX challenge by MTT assay (reference value: 41.51 +/- 1.39%); assay type: functional; conditions: read-out: Survival
Hep 3B2 [12] = assay: Cytoprotective activity against GOX-induced oxidative stress in human Hep3B cells assessed as cell survival at 0.1 uM treated for 5 hrs with 15 mU/ml GOX challenge by MTT assay (reference value: 41.51 +/- 1.39%); assay type: functional; conditions: read-out: Survival
NIH3T3 [13] = assay: Cytoprotective activity against GOX-induced oxidative stress in mouse NIH/3T3 cells assessed as cell survival at 10 uM treated for 5 hrs with 15 mU/ml GOX challenge by MTT assay (reference value: 42.71 +/- 2.10%); assay type: functional; conditions: NIH3T3, 5 h, read-out: Survival
NIH3T3 [14] = assay: Cytoprotective activity against GOX-induced oxidative stress in mouse NIH/3T3 cells assessed as cell survival at 100 uM treated for 5 hrs with 15 mU/ml GOX challenge by MTT assay (reference value: 42.71 +/- 2.10%); assay type: functional; conditions: NIH3T3, 5 h, read-out: Survival
NIH3T3 [15] = assay: Cytoprotective activity against GOX-induced oxidative stress in mouse NIH/3T3 cells assessed as increase in cell survival treated for 5 hrs with 15 mU/ml GOX challenge by MTT assay; assay type: functional, cell-based
Method in brief: (§2)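 Cells plated at 7×10^4 per well; next day exposed for 5 h to compound (0.1–100 μM) with 15 mU/ml glucose oxidase in growth medium. Viability expressed relative to GOX-free cells; α-tocopherol positive control.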

Hep 3B2 [16] = assay: Cytotoxicity against human Hep3B cells assessed as effect on cell attachment at 0.1 to 100 uM measured every day during 4 days incubation period by microscopic method; assay type: cell-based; conditions: hep 3b2, 96 h; method in brief: as §1
Hep 3B2 [17] = assay: Cytoprotective activity against GOX-induced oxidative stress in human Hep3B cells assessed as cell survival at 10 uM treated for 5 hrs with 15 mU/ml GOX challenge by MTT assay (reference value: 41.51 +/- 1.39%); assay type: functional; conditions: read-out: Survival
Hep 3B2 [18] = assay: Proliferative activity against human Hep3B cells assessed as cell viability at 100 uM after 4 days by cell counting method relative to control; assay type: functional; conditions: 96 h, read-out: Activity; method in brief: as §1
NIH3T3 [19] = assay: Cytoprotective activity against GOX-induced cytotoxicity in mouse NIH/3T3 cells assessed as LDH release at 100 uM treated for 5 hrs with 15 mU/ml GOX challenge by spectrophotometric method (reference value: 63.34 +/- 1.85%); assay type: functional
Hep 3B2 [20] = assay: Proliferative activity against human Hep3B cells assessed as cell viability at 10 uM after 4 days by cell counting method relative to control; assay type: functional; conditions: 96 h, read-out: Activity; method in brief: as §1
Hep 3B2 [21] = assay: Cytoprotective activity against GOX-induced oxidative stress in human Hep3B cells assessed as increase in cell survival treated for 5 hrs with 15 mU/ml GOX challenge by MTT assay; assay type: functional, cell-based; method in brief: as §2
NIH3T3 [22] = assay: Cytoprotective activity against GOX-induced oxidative stress in mouse NIH/3T3 cells assessed as cell survival at 0.1 uM treated for 5 hrs with 15 mU/ml GOX challenge by MTT assay (reference value: 42.71 +/- 2.10%); assay type: functional; conditions: NIH3T3, 5 h, read-out: Survival
NIH3T3 [23] = assay: Cytoprotective activity against GOX-induced cytotoxicity in mouse NIH/3T3 cells assessed as LDH release at 1 uM treated for 5 hrs with 15 mU/ml GOX challenge by spectrophotometric method (reference value: 63.34 +/- 1.85%); assay type: functional
Hep 3B2 [24] = assay: Proliferative activity against human Hep3B cells assessed as cell viability at 0.1 uM after 4 days by cell counting method relative to control; assay type: functional; conditions: 96 h, read-out: Activity; method in brief: as §1
Hep 3B2 [25] = assay: Cytoprotective activity against GOX-induced cytotoxicity in human Hep3B cells assessed as LDH release at 0.1 uM treated for 5 hrs with 15 mU/ml GOX challenge by spectrophotometric method (reference value: 60.94 +/- 1.18%); assay type: functional
Hep 3B2 [26] = assay: Cytoprotective activity against GOX-induced cytotoxicity in human Hep3B cells assessed as LDH release at 100 uM treated for 5 hrs with 15 mU/ml GOX challenge by spectrophotometric method (reference value: 60.94 +/- 1.18%); assay type: functional
NIH3T3 [27] = assay: Cytoprotective activity against GOX-induced cytotoxicity in mouse NIH/3T3 cells assessed as LDH release at 10 uM treated for 5 hrs with 15 mU/ml GOX challenge by spectrophotometric method (reference value: 63.34 +/- 1.85%); assay type: functional

SMILES | viability at 1 µM (NIH3T3 [1]) | Activity (NIH3T3 [2]) | Activity (NIH3T3 [3]) | Activity (Hep 3B2 [4]) | Activity (Hep 3B2 [5]) | viability at 1 µM (Hep 3B2 [6]) | Activity (Hep 3B2 [7]) | Activity (Hep 3B2 [8]) | viability at 1 µM (Hep 3B2 [9]) | Activity (Hep 3B2 [10]) | viability at 100 µM (Hep 3B2 [11]) | viability at 0.1 µM (Hep 3B2 [12]) | viability at 10 µM (NIH3T3 [13]) | viability at 100 µM (NIH3T3 [14]) | Activity (NIH3T3 [15]) | Activity (Hep 3B2 [16]) | viability at 10 µM (Hep 3B2 [17]) | viability at 100 µM (Hep 3B2 [18]) | Activity (NIH3T3 [19]) | viability at 10 µM (Hep 3B2 [20]) | other results
C/C(=C\Cc1c(O)ccc(C(=O)/C=C/c2ccc(O)cc2)c1O)CCC(=O)O | 44.7% | Dose-dependent effect | 36.37% | 16.93% | Dose-dependent effect | 100% | Dose-dependent effect | 20.34% | 45.5% | Non-Toxic | 74.1% | 44.3% | 57.8% | 74.5% | Dose-dependent effect | Non-Toxic | 57.1% | 115% | 6.96% | 107% | Activity (Hep 3B2 [21]): Dose-dependent effect; viability at 0.1 µM (NIH3T3 [22]): 43.2%; Activity (NIH3T3 [23]): 20.71%; viability at 0.1 µM (Hep 3B2 [24]): 100%; Activity (Hep 3B2 [25]): 30.97%; Activity (Hep 3B2 [26]): 7.6%; Activity (NIH3T3 [27]): 18.78%
C=C(C)[C@H]1CC[C@](C)([C@@H](O)Cc2c(O)ccc(C(=O)/C=C/c3ccc(O)cc3)c2O)O1 (racemic) | 61.4% | Dose-dependent effect | 28.31% | 14.03% | Dose-dependent effect | 101% | Dose-dependent effect | 20.91% | 60.5% | Non-Toxic | 76.8% | 45.2% | 66.4% | 81.8% | Dose-dependent effect | Non-Toxic | 65.4% | 116% | 6.22% | 102% | Activity (Hep 3B2 [21]): Dose-dependent effect; viability at 0.1 µM (NIH3T3 [22]): 44.9%; Activity (NIH3T3 [23]): 20.91%; viability at 0.1 µM (Hep 3B2 [24]): 100%; Activity (Hep 3B2 [25]): 26.09%; Activity (Hep 3B2 [26]): 6.99%; Activity (NIH3T3 [27]): 15.76%
O=C1CC(c2ccc(O)cc2)Oc2cc(O)ccc21 (racemic) | 88.4% | Dose-dependent effect | 18.42% | 4.93% | Dose-dependent effect | 104% | Dose-dependent effect | 6.83% | 88.4% | Non-Toxic | 112% | 70.7% | 111% | 126% | Dose-dependent effect | Non-Toxic | 98.8% | 135% | 2.63% | 112% | Activity (Hep 3B2 [21]): Dose-dependent effect; viability at 0.1 µM (NIH3T3 [22]): 74.1%; Activity (NIH3T3 [23]): 7.85%; viability at 0.1 µM (Hep 3B2 [24]): 100%; Activity (Hep 3B2 [25]): 11.57%; Activity (Hep 3B2 [26]): 3.82%; Activity (NIH3T3 [27]): 5.51%
O=C(CCc1ccc(O)cc1)c1ccc(O)cc1O [DAVIDIGENIN] | 84% | Dose-dependent effect | 24.04% | 11.83% | Dose-dependent effect | 106% | Dose-dependent effect | 18.61% | 83.4% | Non-Toxic | 104% | 59.3% | 113% | 123% | Dose-dependent effect | Non-Toxic | 94.9% | 140% | 3.1% | 116% | Activity (Hep 3B2 [21]): Dose-dependent effect; viability at 0.1 µM (NIH3T3 [22]): 60.6%; Activity (NIH3T3 [23]): 15.74%; viability at 0.1 µM (Hep 3B2 [24]): 104%; Activity (Hep 3B2 [25]): 22.37%; Activity (Hep 3B2 [26]): 4.16%; Activity (NIH3T3 [27]): 12.69%
